Screening data as filed in PubChem.
In the library only some 1.4% were active in any assay of this set; here they are far more common.
GASC-1 inh – blocks human GASC-1 demethylase activity; Q9H3R0; GST-JMJD2C(1-420) H3K9me3 demethylation, DELFIA europium; inhibition, % at 2.35 µM; hit rate 0.069% among 330,000; AID 2099;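 active = more than half of a compound's replicate wells show inhibition beyond 50%, single wells judged on their own value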;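 note: signal counts dimethyl H3K9 product captured on neutravidin plate; 0% = median of DMSO wells and 100% = 0.3 times that DMSO median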
Target sequence (Q9H3R0 1-420 limits assumed): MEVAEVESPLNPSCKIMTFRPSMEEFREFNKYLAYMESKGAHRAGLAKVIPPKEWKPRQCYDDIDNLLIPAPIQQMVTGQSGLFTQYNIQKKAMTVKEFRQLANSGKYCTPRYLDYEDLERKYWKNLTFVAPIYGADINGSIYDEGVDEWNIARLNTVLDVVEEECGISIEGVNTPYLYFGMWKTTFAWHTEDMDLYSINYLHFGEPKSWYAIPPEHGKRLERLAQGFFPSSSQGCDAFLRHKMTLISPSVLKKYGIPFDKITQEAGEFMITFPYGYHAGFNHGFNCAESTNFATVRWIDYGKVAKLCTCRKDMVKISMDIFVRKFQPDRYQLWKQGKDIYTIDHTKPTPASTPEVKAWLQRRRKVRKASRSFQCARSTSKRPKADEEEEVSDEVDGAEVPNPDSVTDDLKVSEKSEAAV
HIF activator – HIF pathway transcriptional activation | activation, % at 7.5 µM (by protocol) | U2OS HRE-luciferase reporter, luminescence; normalized: DMSO 0%, desferrioxamine 100% | hit rate 0.32% among 300,000;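 active = mean activation of at least 10% of the iron chelator positive control signal, with at least half of replicates also reaching 10%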
Mot1-301 SUMO – inhibitors of SUMOylation pathway: yeast Mot1-301 growth rescue; hit rate 1% among 320,000; growth rescue, % at 18.8 µM; S. cerevisiae Mot1-301 growth rescue, ATP luminescence, 38.5C; percent above DMSO median, 100 means doubled;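 active = every valid replicate shows activation above 250% relative to neutral control wells; inactive = the rest, any valid replicate at or below 250%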;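 note: OY570 slx delta 5 strain wells were the positive control but not used for scaling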
T cell HTS – T cell immune modulators affecting CD8 T cell-vesicle binding | 2C CD8+ T cell-vesicle binding, flow cytometry; stronger effect = lower value | response (vesicle binding), % at 7 µM | hit rate 0.068% among 330,000;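 active = response, share of CD8 T cells binding vesicles, and their 90th percentile fluorescence all below set limits, cut at about 80% in these data, passing the limit was not always enough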;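 note: values below 100% mean blocked vesicle binding to the CD8+ T cells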
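Material: 2C TCR transgenic mouse naive CD8+ T cells, MACS-purified. Also added: QL9-charged Drosophila Ld/ICAM-1/B7-1 vesicles. Timing: binding 1.5 h at 37 °C. Measured by: high-throughput flow cytometry with anti-B7-1 and anti-CD8 staining. Read-out: percent CD8+ FL2 mean versus row control. Controls: Unloaded micro-vesicles (low), QL9 vesicles with 0.7% DMSO (high).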
Mot1 SUMO dose – SUMO pathway inhibitors in yeast Mot1-301 growth. S. cerevisiae Mot1-301 galactose growth, ATP luminescence, 24 h; -100 = growth of slx-deleted rescue strain. growth activity, percent, % at 42 µM. shares compounds with Mot1-301 SUMO. 2,300 tested, under 10 active;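 active = Signal drops as the depositor expects, and the fitted half-maximal dose is no more than ten times the top valid tested dose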;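 note: more negative values mean stronger growth rescue toward the control strain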
Active calls of the source: *; i = inactive; . = not tested or not shown; + = active, no number; [ ] = dose if it differs, or a comment.

SMILES | GASC-1 inh | HIF activator | Mot1-301 SUMO | T cell HTS | Mot1 SUMO dose
COc1ccc(-c2noc(CSc3nc(-c4ccccc4)cc(=O)[nH]3)n2)cc1OC | 2.5 | -0.1 | 493.0* | 356.4 | 0.5
O=c1c2ccccc2ncn1Cc1ccc(Cl)cc1 | 15.9 | -0.5 | 987.5* | 819.5 | 0.3
O=c1onc(-c2ccc(Cl)cc2Cl)n1-c1cccnc1 | -0.1 | 0.3 | -18.7 | 123.6 | .
O=C(c1cccc(S(=O)(=O)N2CCCCC2)c1)N(CCc1ccccc1)Cc1ccccc1 | -3.1 | -0.7 | -0.9 | 676.7 | .
CSc1ccc(/C=N/Nc2ccc(Cl)c(C(=O)O)c2)cc1 | -7.3 | 174.2* | 62.7 | 143.5 | .
COc1cc(C(=O)NCCc2nc3ccccc3n2C)cc(OC)c1OC | -4.1 | 95.3* | 0.5 | 683.9 | .
COC(=O)CCCC(=O)NCC1(N(C)Cc2ccccc2)Cc2ccccc2C1 | 18.1 | -0.7 | 387.3* | 232.5 | 0.7
Cc1ccc(C)c(N2CCN(C(c3ccncc3)c3nnnn3Cc3ccccc3)CC2)c1 (centres undefined) | 7.0 | -0.4 | 421.5* | 349.2 | 0.9[21 µM]
COc1ccc(N/N=C/c2c(C(=O)O)ccc3ccccc23)cc1 | 5.3 | 50.1* | -2.3 | 679.8 | .
O=C(CCS(=O)(=O)c1ccccc1Cl)NC1CCCCCC1 | 6.6 | . | 21.2 | 264.4 | .
COc1cc(CN2CCCC(C(=O)c3ccc4c5c(cccc35)CC4)C2)cc(OC)c1O (centres undefined) | 6.1 | -0.1 | . | 145.9 | .
Oc1ccccc1/C=N/Nc1nccnc1Cl | 8.5 | 126.6* | 41.7 | 257.0 | .
CSc1ccccc1-c1nc(-c2ccncc2)no1 | -7.3 | 5.3 | 717.8* | 134.1 | 0.2
O=S(=O)(O)c1ccc(N=NNc2ccc(Br)cc2)cc1 | 2.5 | 2.6 | 539.3* | 134.0 | 0.2
O=C(Nc1ccc(Cl)cc1)NN1CC(=O)N(c2cccc(C(F)(F)F)c2)CC1=O | 4.7 | 29.0* | 289.2 | 425.1 | .
Cc1cc(NC(=O)CCC(=O)N(c2cccnc2)C(C(=O)NC2CCCC2)c2ccccc2)no1 (centres undefined) | -1.1 | -2.4 | + | 601.4 | 0.3
COc1ccc(NC(=O)Nc2cccc(OC)c2)cc1 | 5.1 | 3.7 | 61.6 | 265.4 | .
CCn1cc(C(=O)NCC(OC)OC)c(=O)c2cc(S(=O)(=O)N3CCCC3)ccc21 | 22.6 | -0.3 | 14.7 | 64.6 | .
CCOc1ccc(NC(=S)N2CCn3c(nc4ccccc43)C2)cc1 | 8.5 | -0.2 | 45.9 | 276.7 | .
CCOc1ccc2oc(C(=O)N(CCOC)c3c(N)n(CC(C)C)c(=O)[nH]c3=O)c(C)c2c1 | 5.8 | . | 14.5 | 486.3 | .
CCC(=O)NC(c1ccc(C)cc1)c1cc(Cl)c2cccnc2c1O (centres undefined) | . | . | -6.0 | 299.1 | .
CC1CC(N(C(=O)c2ccccc2Cl)c2ccccc2)c2ccccc2N1 (centres undefined) | 0.3 | 0.1 | 453.5* | 146.7 | 0.8
C/C(=N\N=C(/N)SC1CC(=O)N(c2cccc(Cl)c2)C1=O)c1cccs1 (centres undefined) | . | -0.1 | 374.1* | 239.7 | -1.0
CCOc1ccc(S(=O)(=O)N2CCC(C(=O)OC(C)C(=O)NC3CCCCC3C)CC2)cc1 (centres undefined) | 9.1 | . | 0.0 | 0.0* | .
CCS(=O)(=O)N1CCC(C(=O)NCCCN2CCN(c3ccccc3F)CC2)CC1 | -4.7 | 0.2 | 481.4* | 214.9 | 0.6
SMILES | GASC-1 inh | HIF activator | Mot1-301 SUMO | T cell HTS | Mot1 SUMO dose
CCN(CC(=O)NCc1cccs1)C(=O)c1cccc(Cl)c1 | 4.5 | . | -4.3 | 190.6 | .
CC(=O)N1CCN(CC(=O)Nc2cc(S(=O)(=O)N3CCOCC3)ccc2C)CC1 | -0.3 | -0.3 | 1.7 | 401.1 | .
O=C1NC(Cc2ccc(O)cc2)c2nc3ccc(Cl)cc3c(=O)n2-c2ccc(Cl)cc21 (centres undefined) | 4.1 | . | 89.3 | 270.7 | .
CCN(CC(=O)Nc1c(F)cccc1F)C(=O)COc1cccc2c1OC(C)(C)C2 | -6.3 | 0.0 | -7.2 | 603.2 | .
CCN1CCN(C(=S)NC(=O)c2cccs2)CC1 | 0.2 | 0.1 | 3.4 | 245.7 | .
O=C1CN(C(=O)CNCc2ccccc2)c2ccccc2N1 | -2.1 | 0.3 | 220.5 | 530.3 | .
Cc1nc(CC(=O)N/N=C/c2ccc(OCC(=O)O)cc2)cs1 | -4.7 | -0.3 | 571.3* | 249.2 | -0.4
CC(=O)c1cc(CN2CCN(C(C)C)C(CCO)C2)cs1 (centres undefined) | 2.5 | -0.8 | 10.8 | i | .
COC(=O)Oc1ccc(/C=N/NS(=O)(=O)c2ccccc2)cc1OC | -0.1 | -0.6 | 626.6* | 207.1 | -0.1
O=c1c2ccccc2nc(SCc2ccc([N+](=O)[O-])cc2)n1CCCO | 0.9 | -0.5 | 464.0* | 276.4 | 0.3
O=S(=O)(NCc1cccc(C(F)(F)F)c1)NCc1ccccc1F | -10.6 | -0.3 | + | 243.2 | 1.1
O=C(NNC(=O)c1ccccc1-n1cccc1)c1cncc(Br)c1 | 0.6 | . | 11.2 | 253.2 | .
CC(=O)Nc1cc2nn(-c3ccccc3)nc2cc1Cl | -4.2 | 3.3 | 553.1* | 325.9 | -0.3
COc1ccc(Oc2nc(-c3ccccn3)ncc2OC)cc1 | -13.1 | -0.1 | -7.4 | 129.9 | .
CCC(C)[C@H](NC(=O)Nc1ccc(S(N)(=O)=O)cc1)C(=O)O (some centres undefined) | 7.3 | -20.3 | -7.2 | 172.8 | .
COc1ccc2oc(=O)c(-c3csc(Nc4cccc(O)c4)n3)cc2c1 | 40.9 | 1.5 | 19.2 | 0.0* | .
COC(=O)c1ccc(Cl)c(NC(=O)CN(c2ccc(OC)c(OC)c2)S(C)(=O)=O)c1 | 3.1 | 0.0 | 562.5* | 272.4 | 0.5
Cc1[nH]oc(=O)c1N=Nc1ccccc1 | 0.1 | 0.3 | 465.2* | 320.6 | 0.5
O=C(O)C1C2CCC(O2)C1C(=O)Nc1ccc(F)c(Cl)c1 (centres undefined) | -11.6 | -2.7 | 13.0 | 223.9 | .
O=C(CSc1ncnc2c1oc1ccccc12)Nc1ccccc1F | -5.3 | -0.1 | 19.3 | i | .
N#Cc1c2ccc(O)cc2n2ccccc12 | -4.9 | 5.9 | 3.5 | 669.6 | .
O=C(Cn1nc(C(F)(F)F)c2c1CCCCC2)N1CCOCC1 | -2.0 | -0.1 | -1.2 | 561.9 | .
CCCCc1ccc(NC(=O)CSc2nc(=O)n(CCCN3CCOCC3)c3c2CCC3)cc1 | 2.9 | -0.2 | 536.3* | 171.4 | .
CCC1OC2(C)OC(=N)C1(C#N)C(C#N)(C#N)C2c1ccccc1 (centres undefined) | 3.0 | 0.5 | 156.2 | 331.2 | .
O=C(O)CCc1ccc(-c2ccccc2)n1NC(=O)c1cccs1 | -15.0 | 0.1 | 670.0* | 128.2 | 0.8
COc1ccc(-n2c(C)n[nH]c2=O)cc1 | 12.4 | -0.7 | -4.0 | 295.1 | .
